Test results as given in ChEMBL document CHEMBL2151003, “Synthesis and antitumor activity of ring A modified glycyrrhetinic acid derivatives” (Eur J Med Chem, 2011).
Activity calls are given as the source filed them. The calls are words filed in the database; no cut-off is given here.

Assays:
[1] = Cytotoxicity against human 518A2 cells after 96 hrs by SRB assay; type: functional, cell-based
How it was run: (§1)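 Monolayer cultures in RPMI 1640 with 10% heat-inactivated FBS and penicillin/streptomycin, 37 °C, 5% CO2. Exponentially growing cells were seeded, then treated 24 h later with serial dilutions (0–30 µM; DMSO or DMF ≤0.5% final) for 96 h. Cells were fixed with 10% TCA at 4 °C, stained with 0.4% SRB and solubilized in 10 mM Tris base; A570 was read. IC50 came from semi-log dose–response curves, ≥3 independent experiments.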

[2] = tested on: HCT-116; experiment: Cytotoxicity against human HCT116 cells after 96 hrs by SRB assay; type: functional, cell-based; how it was run: as §1
[3] = tested on: DLD-1; experiment: Cytotoxicity against human DLD1 cells after 96 hrs by SRB assay; type: functional, cell-based; how it was run: as §1
[4] = tested on: A549; experiment: Cytotoxicity against human A549 cells after 96 hrs by SRB assay; type: functional, cell-based; how it was run: as §1
[5] = tested on: A-431; experiment: Cytotoxicity against human A431 cells after 96 hrs by SRB assay; type: functional, cell-based; how it was run: as §1
[6] = Cytotoxicity against human A253 cells after 96 hrs by SRB assay; type: functional, cell-based; how it was run: as §1
[7] = tested on: HT-29; experiment: Cytotoxicity against human HT-29 cells after 96 hrs by SRB assay; type: functional, cell-based; how it was run: as §1
[8] = Cytotoxicity against human Lipo cells after 96 hrs by SRB assay; type: functional, cell-based; how it was run: as §1
[9] = tested on: MCF7; experiment: Cytotoxicity against human MCF7 cells after 96 hrs by SRB assay; type: functional, cell-based; how it was run: as §1
[10] = tested on: A549; experiment: Induction of apoptosis in human A549 cells assessed as apoptotic effect at 60 uM after 24 to 48 hrs by trypan blue cell counting analysis; type: functional
How it was run: (§2)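 A549 cells (approx. 500,000 per flask) were grown 24 h, then given compound-containing medium for about 24–48 h. Collected cells were pelleted, washed in PBS and mixed 1:1 with 0.4% trypan blue in PBS, pH 7.2. An automated counter distinguished cells with intact and with damaged membranes. Results are % apoptosis ± standard error, 6 experiments each.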

[11] = tested on: A549; experiment: Induction of apoptosis in human A549 cells assessed as appearance of green fluorescent cells at 60 uM after 24 to 48 hrs by acridine orange/ethidium bromide staining based fluorescence microscopy; type: functional, cell-based
How it was run: (§3)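 Approx. 500,000 A549 cells per flask were grown 24 h, then exposed to compound-containing medium for 24–48 h. Cells from the supernatant were pelleted, washed and resuspended in PBS, mixed with AO/EB and examined by fluorescence microscopy. Green fluorescence was scored as apoptotic and red nuclei as necrotic; the read-out is qualitative.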

[12] = tested on: SW-1736; experiment: Cytotoxicity against human SW1736 cells after 96 hrs by SRB assay; type: functional, cell-based; how it was run: as §1
[13] = tested on: 8505C; experiment: Cytotoxicity against human 8505C cells after 96 hrs by SRB assay; type: functional, cell-based; how it was run: as §1
[14] = tested on: A2780; experiment: Cytotoxicity against human A2780 cells after 96 hrs by SRB assay; type: functional, cell-based; how it was run: as §1
[15] = tested on: A549; experiment: Induction of apoptosis in human A549 cells assessed as apoptotic effect at 20 uM after 24 to 48 hrs by trypan blue cell counting analysis; type: functional; how it was run: as §2
[16] = tested on: A549; experiment: Induction of apoptosis in human A549 cells assessed as appearance of green fluorescent cells at 20 uM after 24 to 48 hrs by acridine orange/ethidium bromide staining based fluorescence microscopy; type: functional, cell-based; how it was run: as §3
[17] = tested on: HCT-8; experiment: Cytotoxicity against human HCT8 cells after 96 hrs by SRB assay; type: functional, cell-based
How it was run: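 Monolayers in RPMI 1640 with 10% heat-inactivated FBS and penicillin/streptomycin, 37 °C, 5% CO2. Seeded day 0 and exposed 24 h later to serial dilutions (0–30 µM; DMSO or DMF ≤0.5% final) for 96 h. Cells were then fixed with 10% TCA at 4 °C, stained with 0.4% SRB, washed with 1% acetic acid and dissolved in 10 mM Tris, and A570 was read. IC50 from semi-log dose–response curves, ≥3 independent experiments.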

[18] = tested on: A549; experiment: Induction of apoptosis in human A549 cells assessed as apoptotic effect after 24 to 48 hrs by trypan blue cell counting analysis; type: functional; how it was run: as §2
[19] = tested on: A549; experiment: Induction of apoptosis in human A549 cells assessed as apoptotic effect at 90 uM after 24 to 48 hrs by trypan blue cell counting analysis; type: functional; how it was run: as §2
[20] = tested on: A549; experiment: Induction of apoptosis in human A549 cells assessed as apoptotic effect at 8 uM after 24 to 48 hrs by trypan blue cell counting analysis; type: functional; how it was run: as §2
[21] = tested on: A549; experiment: Induction of apoptosis in human A549 cells assessed as appearance of green fluorescent cells at 8 uM after 24 to 48 hrs by acridine orange/ethidium bromide staining based fluorescence microscopy; type: functional, cell-based; how it was run: as §3
[22] = tested on: A549; experiment: Induction of apoptosis in human A549 cells assessed as apoptotic effect at 4 uM after 24 to 48 hrs by trypan blue cell counting analysis; type: functional; how it was run: as §2
[23] = tested on: A549; experiment: Induction of apoptosis in human A549 cells assessed as appearance of green fluorescent cells at 4 uM after 24 to 48 hrs by acridine orange/ethidium bromide staining based fluorescence microscopy; type: functional, cell-based; how it was run: as §3

Row | SMILES | IC50 [1] [µmol] | IC50 [3] [µmol] | IC50 [4] [µmol] | IC50 [6] [µmol] | IC50 [8] [µmol] | IC50 [9] [µmol] | IC50 [12] [µmol] | IC50 [13] [µmol] | IC50 [14] [µmol] | Activity [16] | further results
1 | CCOC(=O)[C@@]1(C)CC[C@]2(C)CC[C@]3(C)C(=CC(=O)[C@@H]4[C@@]5(C)C[C@H](F)[C@@H](O)C(C)(C)[C@@H]5CC[C@]43C)[C@@H]2C1 | > 30 | > 30 | > 30 | > 30 | > 30 | > 30 | – | – | – | – | IC50 [2]: > 30 µmol; IC50 [5]: > 30 µmol; IC50 [7]: 24.72 µmol; Activity [10]: 80.32%; Activity [11]: Active
2 | COC(=O)[C@@]1(C)CC[C@]2(C)CC[C@]3(C)C(=CC(=O)[C@@H]4[C@@]5(C)CC/C(=N\O)C(C)(C)[C@@H]5CC[C@]43C)[C@@H]2C1 | 18.93 | 10.46 | 17.4 | 13.56 | 18.34 | 15.95 | 13 | 17.18 | 6.18 | Active | Activity [15]: 32.43%
3 | CC1(C)[C@H](O)CC[C@]2(C)[C@H]3C(=O)C=C4[C@@H]5C[C@@](C)(C(=O)O)CC[C@]5(C)CC[C@@]4(C)[C@]3(C)CC[C@@H]12 | > 30 | > 30 | > 30 | > 30 | > 30 | > 30 | > 30 | – | – | – | IC50 [17]: > 30 µmol; IC50 [2]: > 30 µmol; IC50 [5]: > 30 µmol; IC50 [7]: > 30 µmol
4 | COC(=O)[C@@]1(C)CC[C@]2(C)CC[C@]3(C)C(=CC(=O)[C@@H]4[C@@]5(C)CC[C@H](OC(=O)[C@@H](N)CSSC[C@H](N)C(=O)O[C@H]6CC[C@]7(C)[C@H]8C(=O)C=C9[C@@H]%10C[C@@](C)(C(=O)OC)CC[C@]%10(C)CC[C@@]9(C)[C@]8(C)CC[C@H]7C6(C)C)C(C)(C)[C@@H]5CC[C@]43C)[C@@H]2C1 | 24.54 | > 30 | 18.75 | 19.07 | 22.6 | – | 16.82 | 15.1 | – | Active | Activity [15]: 40.91%
5 | COC(=O)[C@@]1(C)CC[C@]2(C)CC[C@]3(C)C(=CC(=O)[C@@H]4[C@@]5(C)CC/C(=N\OC(=O)[C@H](C)NC(=O)OC(C)(C)C)C(C)(C)[C@@H]5CC[C@]43C)[C@@H]2C1 | 16.49 | 19.1 | 15.83 | 14.12 | 18.99 | 15.17 | 14.61 | 15.47 | 12.03 | Active | Activity [18]: 68.54%
6 | CC1(C)[C@@H](O)CC[C@]2(C)[C@H]3C(=O)C=C4[C@@H]5C[C@@](C)(C(=O)O)CC[C@]5(C)CC[C@@]4(C)[C@]3(C)CC[C@@H]12 [ENOXOLONE] | – | – | – | – | – | – | – | – | – | – | Activity [19]: 73.73%
7 | COC(=O)[C@@]1(C)CC[C@]2(C)CC[C@]3(C)C(=CC(=O)[C@@H]4[C@@]5(C)CC[C@H](NC(=O)[C@H](C)N)C(C)(C)[C@@H]5CC[C@]43C)[C@@H]2C1 | 5.55 | 6.44 | 5.38 | 4.46 | 5.82 | 5.08 | 5.25 | 4.46 | 5.39 | – | Activity [20]: 56.77%; Activity [21]: Active
8 | COC(=O)[C@@]1(C)CC[C@]2(C)CC[C@]3(C)C(=CC(=O)[C@@H]4[C@@]5(C)CC[C@H](OC(=O)[C@@H](N)CSCc6ccccc6)C(C)(C)[C@@H]5CC[C@]43C)[C@@H]2C1 | 16.78 | > 30 | 17.9 | 15.84 | 16.72 | – | 15.69 | 15.45 | – | Active | Activity [15]: 60.64%
9 | CC1(C)C(=O)CC[C@]2(C)[C@H]3C(=O)C=C4[C@@H]5C[C@@](C)(C(=O)O)CC[C@]5(C)CC[C@@]4(C)[C@]3(C)CC[C@@H]12 | > 30 | > 30 | > 30 | > 30 | > 30 | > 30 | > 30 | – | – | – | IC50 [17]: > 30 µmol; IC50 [2]: > 30 µmol; IC50 [5]: > 30 µmol; IC50 [7]: > 30 µmol
10 | COC(=O)[C@@]1(C)CC[C@]2(C)CC[C@]3(C)C(=CC(=O)[C@@H]4[C@@]5(C)CC[C@@H](N)C(C)(C)[C@@H]5CC[C@]43C)[C@@H]2C1 | 2.74 | 3.21 | 3.33 | 2.44 | 3.3 | 2.55 | 2.84 | 2.33 | 3.42 | – | Activity [22]: 64.88%; Activity [23]: Active
11 | COC(=O)[C@@]1(C)CC[C@]2(C)CC[C@]3(C)C(=CC(=O)[C@@H]4[C@@]5(C)CC[C@H](N)C(C)(C)[C@@H]5CC[C@]43C)[C@@H]2C1 | 2.52 | 2.56 | 2.51 | 2.36 | 2.74 | 2.47 | 2.62 | 2.45 | 3.32 | – | Activity [22]: 74.21%; Activity [23]: Active
12 | CC1(C)[C@@H](OC(=O)CNCCCN)CC[C@]2(C)[C@H]3C(=O)C=C4[C@@H]5C[C@@](C)(C(=O)OCc6ccccc6)CC[C@]5(C)CC[C@@]4(C)[C@]3(C)CC[C@@H]12 | 5.14 | 4.96 | 4.74 | 1.96 | 2.99 | – | – | 2.07 | – | – | Activity [20]: 80.57%; Activity [21]: Active
